Measurements from the EternaBench riboswitch data.

System: MS2 coat protein
Assay: apparent Kd, MS2 coat protein; higher = weaker binding; RNA-MaP array; FMN 200 µM where present
Procedure, shortened: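 Binding was read on Illumina sequencing-chip clusters where stalled E. coli RNA polymerase had transcribed each design. A titration of SNAP-549-labelled MS2 coat protein began at 0.7 or 1.5 nM and doubled to 3 µM, once without ligand and once with constant ligand, in 100 mM Tris-HCl pH 7.5, 80 mM KCl, 4 mM MgCl2, BSA, DTT, yeast tRNA and Tween-20. The apparent Kd is the median of filtered per-cluster binding-curve fits, based on green signal normalised to red-channel RNA signal and control-cluster median Fmax.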

[1] = designed as: OFF switch for flavin mononucleotide, no ligand
[2] = ligand present: flavin mononucleotide, designed as: OFF switch for flavin mononucleotide
[3] = designed as: ON switch for flavin mononucleotide, no ligand
[4] = ligand present: flavin mononucleotide, designed as: ON switch for flavin mononucleotide

Sequence | apparent Kd [1] [µM] | apparent Kd [2] [µM] | apparent Kd [3] [µM] | apparent Kd [4] [µM]
GUGCGGUAGGAGAAGGACAGAGGCUUCAUUACAUACAUGAGGAUCACCCAUGUAGGAUAUCCUACCUCACGCGGCCUCCUCCUG | 0.00848 | 0.0318 |  | 
AUAAAUCAUGUAGGAUAUGCGUGGCGAAGCUAUGCAGAAGGACAUGAGGAUCACCCAUGUCGUUCCGUCUGCGUACAGACGGAA | 0.0338 | 0.306 |  | 
AAUUGACACGUAGGAUAUCGAUCUAAUUUAAUUCGAGAAGGACGCACAUGAGGAUCACCCAUGUUUAAUGGAUUAGACAUGUUG | 0.162 | 0.328 |  | 
AGCACGAAAGUGCAACGAUGUACGAGAAGGACAUGAGGAUCACCCAUGUAAGCAGUAACUGCAAUGUAGGAUAUCGUACAUCGA | 0.00841 | 0.012 |  | 
UCGGUGACAGGAUAUACAUGAGGAUCACCCAUGUUAAGAAGAGAAAGGGCAGGAAGAGGUAGAAGGGUCGCUGU | 0.0517 | 0.069 |  | 
AUCGUUGACUGGACGAGAAUAGGGCAGGAUAUACAUGAGGAUCACCCAUGUGAAGCACGAAAGAGGUAGAAGGGCCCACGUCAU |  | 0.0205 |  | 
AGAACAUGAGGAUCACCCAUGUAAAGAUCGGUCAAUAAGGGUGAGGAUAUGCUUAAAAUAAGGUAGCAGAAGGUACUUGGUGCA |  |  | 0.0912 | 0.245
UUGUUGUAUGUAGGAUAUGCGUGUUAUUAUUAUGCAGAAGGACAUGAGGAUCACCCAUGUAUAUUAUUAUUAUAUGUUAUAUAU | 0.025 | 0.0239 |  | 
ACUGCAUAGUCAGGAUAUGCAAAAGCAGACUCAAAGAGUCUGAACAACACAUGAGGAUCACCCAUGUAGAAGGGACUGUGCAGU | 0.0183 | 0.018 |  | 
CUGACGUCAGGAUAUCUGAUGUCUAACUUCGGUUAGACAUCAGAGAAGGGACAUGAGGAUCACCCAUGUCAGAA | 0.0255 | 0.0208 |  | 
UGAGUGUGAGGAUAUAUGGUAGGGAUGAAGGGAUAGAAUUAGUAGAAGGUACAUGAGGAUCACCCAUGUUAGGA | 0.0244 | 0.0219 |  | 
AUUUUUUAUGUAGGAUAUGCUUGUGGUAAGAUAGCAGAAGGACAUGAGGAUCACCCAUGUUAAUGAUAGAGAUUUUAUGUUGGU | 0.0388 | 0.0588 |  | 
CCUUCACAUGAGGAUCACCCAUGUCAGGAUAUCUCAGUGCAUCCACACGGACGCAUCAAGAGAAGGGACAAAAC | 0.0464 | 0.0536 |  | 
GGUACUCAAAGAGUACCAAUACGAACAUGAGGAUCACCCAUGUAGGAUAUGCAAAAGCCGGAGUAGCAGAAGGACAUGUGCCUA | 0.0126 | 0.0464 |  | 
GCUACUUAUUUUAAGUAUGAUUUACUAGAAGGUAGAUACAUGAGGAUCACCCAUGUUUAGAGUUCUAAGGAUAUAGUUUGUAGC |  |  | 0.00781 | 0.00757
CGGGUCUGAGGAUAUCCAUCUUCAUACAUGAGGAUCACCCAUGUUUACCUUUGGGUUCCUGGAGAAGGCAGUUUUC | 0.0749 | 0.0784 |  | 
GUCGAGUGAGGAUAUGGUGAGUAGUGCCUGAGCGCUGCUCACCAGAAGGCACAUGAGGAUCACCCAUGUAUAAC | 0.0237 | 0.0417 |  | 
AUAAAACGAGGAUAUGCUGGGCUUCUGUGAUGCAUAUGCUCACAUGAGGAUCACCCAUGUAGAAGGUGUAAAAU | 0.278 | 0.289 |  | 
CGUAUGUCAGGAUAUGUGUAUGCCGCUCAGGGCGAGCGGCAGCAGAAGGGACAUGAGGAUCACCCAUGUUCGGG | 0.0625 | 0.127 |  | 
GGAUAGGACAGAGGAUAUACGUGCUAGAGAUACUAGCAAAAUUUCCUCACAUGAGGAUCACCCAUGUAGAAGGCUGUCCUAGCG | 0.0157 | 0.376 |  | 
GCCGCGUUUCGCGCCUACAUGAGGAUCACCCAUGUUUGUGGGCAGGAUAUCGUCCGCUCUGCGGGCGAGAAGGGCUGUUGUGGU |  |  | 0.0577 | 0.05
CACUCAGGCACAUGAGGAUCACCCAUGUCCCGGAAGCCGAGACAGGAUAUGUGCCUCGAAUGUGCACAGAAGGGUCUACUAUAU |  |  | 0.226 | 0.18
UCGUCCACGGAGAAGGGCACAUGAGGAUCACCCAUGUGGGCUUGGUGGUGGUGGUGUUAAAAUGUGUAGGAUAUCCAGGGCCGU | 0.0195 | 0.0206 |  | 
UGGUACAUGGGAGGAUAUCAUGUAGACACAUGAGGAUCACCCAUGUCGAUGGAGACAUCGGAGAUUGAGAAGGCCCAUGUACCU |  |  | 0.226 | 0.0083
AUCAGCUCGUCAGGAUAUACGUCACUGCUUCGGCAGUGUAAUAAAAUAACAUGAGGAUCACCCAUGUAGAAGGGACGAGCUGAU | 0.00593 | 0.00613 |  | 
GAAGUUAGAGGAUAUACAUGAGGAUCACCCAUGUGUGUUGUGAACGAUGUACGUUUAUGUAGAAGGCUAACUUC | 0.0236 | 0.106 |  | 
CCGCAAAUGGAGGAUAUCGUAUCGGAUACGAUACGAGAAGGCUAUACAUGAGGAUCACCCAUGUGUCCUAGCGG | 0.0135 | 0.0183 |  | 
GGUCAUCAAGUCAGGAUAUCGUCUGGUCAAUCAGGCGAGAAGGGACAUGAGGAUCACCCAUGUCGACUCAUCAG | 0.0339 | 0.139 |  | 
